Measurements as given in ChEMBL document CHEMBL1132564, “Antitumor benzothiazoles. 7. Synthesis of 2-(4-acylaminophenyl)benzothiazoles and investigations into the role of acetylation in the antitumor activities of the parent amines” (J Med Chem, 1999).

What was measured:
[1] = tested on: NCI; test: In vitro antitumor activity against carcinoma cell lines by 2-day assay; format: functional, Homo sapiens
Outline: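 NCI panel sulforhodamine B assay: line-specific seeding, 24 h drug-free, then five 10-fold dilutions (top 10^-4 M) for 2 days; growth inhibition from protein-stain optical density change; mean log GI50 across panel.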

[2] = tested on: MDA-MB-468; test: In vitro antitumor activity against MDA-468 carcinoma cell line.; format: functional, cell-based; details: Homo sapiens
Outline: (§1)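 MTT assay, 7-day format: 250–300 cells/well, adhered 24 h drug-free, then compound 1 pM–100 μM (n = 8), final DMSO <0.25%; RPMI 1640/10% FCS, 37 °C, 5% CO2. MTT added after exposure, 4 h, formazan dissolved in DMSO–glycine (4:1), absorbance 550 nm.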

[3] = tested on: MCF7; test: In vitro antitumor activity against MCF-7 carcinoma cell line.; format: functional, cell-based; details: Homo sapiens; outline: as §1
[4] = tested on: Homo sapiens; test: In vitro concentration to reduce colony formation of human tumor xenografts to 30% of the control; format: functional
Outline: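 Clonogenic colony-formation assay using cells from 22 human tumor xenografts, tested at 0.1, 1.0 and 10 μg/mL; colony inhibition expressed as T/C, with T/C < 30% scored active; IC70 concentration reported.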

[5] = tested on: NCI; test: In vitro antitumor activity against carcinoma cell lines by 6-day assay; format: functional, Homo sapiens
Outline: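 NCI 60-cell-line panel, sulforhodamine B protein stain. Seeding density set per line's growth; 24 h drug-free incubation, then test agent at five 10-fold dilutions up to 10^-4 M for 6 days of exposure. Growth inhibition derived from change in protein-stain optical density; log GI50 reported.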

SMILES | IC50 [2] [nM] | IC50 [3] [nM] | Mean log GI50 [1] [M] | Mean IC70 [4] [µg/mL] | Mean log GI50 [5] [M]
CC(=O)N(C(C)=O)c1ccc(-c2nc3ccccc3s2)cc1 | > 100 | > 100 | – | – | –
CC(=O)Nc1ccc(-c2nc3ccccc3s2)cc1C | > 10000 | > 10000 | -4.36 | – | –
O=C(CCl)Nc1ccc(-c2nc3ccccc3s2)cc1 | > 100 | > 10 | -5.7 | 3.5 | –
CC(=O)Nc1ccc(-c2nc3ccccc3s2)cc1 | > 100 | > 100 | -4.4 | – | –
CC(=O)Nc1ccc(-c2nc3ccccc3s2)cc1[N+](=O)[O-] | > 1000 | > 1000 | – | – | –
CC(=O)Nc1ccc(-c2nc3ccccc3[nH]2)cc1 | > 10000 | > 10000 | – | – | –
Nc1ccc(-c2nc3ccccc3o2)cc1 | > 1000 | > 100 | -4.26 | – | –
Nc1ccc(-c2nc3ccccc3s2)cc1 | > 10 | > 10 | -4.76 | 10 | –

The next lines start with results.

IC50 [2] [nM] | IC50 [3] [nM] | SMILES | Mean log GI50 [1] [M] | Mean IC70 [4] [µg/mL] | Mean log GI50 [5] [M]
> 100 | > 100 | CC(=O)Nc1ccc(-c2nc3ccccc3s2)cc1I | -4.7 | – | –
> 100 | > 10 | CC(=O)Nc1ccc(-c2nc3ccccc3s2)cc1Cl | -4.54 | – | –
< 1 | < 1 | Cc1cc(-c2nc3ccccc3s2)ccc1N | -4.61 | 6.9 | -5.05
> 100 | > 100 | O=C(Nc1ccc(-c2nc3ccccc3s2)cc1)C(Cl)Cl | – | – | –
< 1 | < 1 | Nc1ccc(-c2nc3ccccc3s2)cc1I | -4.75 | 6.1 | -5.12
